The subject of assay [1] is Meloidogyne incognita. The assay is described as follows: Nematicidal activity against Meloidogyne incognita J2 (root-knot nematode) assessed as paralysis measured after 1 day at 28 degC. It counts as functional, organism-based. To be noted: 24 h. The gist of the method: (§1)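 Freshly hatched (24 h) M. incognita J2 were taken from infested tomato roots. Each well held 25 J2 immersed in test solution, kept in the dark at 28 °C. Ethanol stocks were diluted in water with Tween-20 (final ethanol ≤1%, Tween-20 ≤0.3% v/v); water-soluble acids were made up in water. J2 were scored motile or paralyzed by inverted microscope and corrected for water-control paralysis (Schneider-Orelli). EC50 came from log-logistic regression; two experiments, six replicates each.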

Assay [2] concerns Meloidogyne incognita. The assay is described as follows: Nematicidal activity against Meloidogyne incognita J2 (root-knot nematode) assessed as paralysis measured after 1 hr at 28 degC. It counts as functional, organism-based. The gist of the method:
as §1

In assay [3] the test system is Meloidogyne incognita. The assay is described as follows: Nematicidal activity against Meloidogyne incognita J2 (root-knot nematode) assessed as paralysis measured at 500 ug/mL by fumigant assay. Type of assay: functional. Summed up:
(§2)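 Vapour-exposure microwell test with 24 h-old J2 from infested tomato roots, kept in the dark at 28 °C. Test solution went into one well and J2 in tap water into the four adjacent wells, with one dose per plate. Paralysis in the adjacent wells (120 J2 per replicate) was scored by microscope as motile or paralyzed and corrected for water-control paralysis (Schneider-Orelli). Two experiments, six replicates.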

Assay [4] concerns Meloidogyne incognita. The assay is described as follows: Nematicidal activity against Meloidogyne incognita J2 (root-knot nematode) assessed as paralysis measured after 1 day at 28 degC by fumigant assay. Type of assay: functional, organism-based. The conditions noted are these: 24 h. The gist of the method: as §2

Converted amounts (≈) assume the structure as drawn.

For orientation: EC50 means the concentration at which the effect is half-maximal. With `CC(=O)O` [ACETIC ACID], the 50% effective concentration (EC50) is 38.3 µg/mL (≈ 638 µM) in assay [1] and 64 µg/mL (≈ 1070 µM) in assay [2].

Regarding `O=Cc1ccc(CO)o1` [AES-103], the EC50 in assay [1] was 45.7 µg/mL (≈ 362 µM); in assay [2], above 100 µg/mL.

Regarding `CCCC(=O)O` [BUTYRIC ACID], the half-maximal effective concentration (EC50) was found to be 40.7 µg/mL (≈ 462 µM) in assay [1] and 69.8 µg/mL (≈ 792 µM) in assay [2]. Further, the Activity in assay [3] is above 30 µg/mL.

With `CCCCCCCCCC(=O)O` [DECANOIC ACID], the EC50 stood at 248 µg/mL (≈ 1440 µM) in assay [1] and 354 µg/mL (≈ 2050 µM) in assay [2].

For `CCOP(=O)(SC(C)CC)N1CCSC1=O` (stereo not given) [FOSTHIAZATE], the EC50 in assay [1] came out at 0.4 µg/mL (≈ 1.41 µM); in assay [2] it was 3.3 µg/mL (≈ 11.6 µM).

`O=Cc1ccco1` [FURFURAL]: the EC50 in assay [4] amounted to 24.1 µg/mL (≈ 251 µM); in assay [1], 8.5 µg/mL (≈ 88.5 µM); in assay [2], 11.4 µg/mL (≈ 119 µM).

For `OCc1ccco1` [FURFURYL ALCOHOL], the values for the EC50 in assay [1] and in assay [2] were 41.2 µg/mL (≈ 420 µM) and above 100 µg/mL, respectively.

Regarding `CCCCCC(=O)O` [HEXANOATE], the half-maximal effective concentration (EC50) in assay [1] came to 41.1 µg/mL (≈ 354 µM); in assay [2], 88.7 µg/mL (≈ 764 µM).

As for `CCCCCCCCCCCCCCCC(=O)O` [PALMITIC ACID], the EC50 in assay [1] and in assay [2] was above 500 µg/mL each time.

The values above are taken from ChEMBL document CHEMBL3045148, “nematicidal carboxylic acids and aldehydes from Melia azedarach fruits” (J Agric Food Chem, 2010).
